# In ChEMBL document CHEMBL2169747, “Synthesis and biological properties of highly sequence-specific-alkylating N-methylpyrrole-N-methylimidazole polyamide conjugates” (J Med Chem, 2012):
# Legend:
# A549 [1] = assay: Downregulation of DPYD gene expression in human A549 cells at 26 nM after 12 hrs by microarray analysis relative to control; format: functional
# Method in brief: (§1)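 A549 cells, 4 × 10^5 per 60 mm dish, were exposed to conjugate for 12 h in medium with 0.1% DMSO; vehicle control was 0.1% DMSO. Whole human genome (~25 000 genes) expression was profiled by microarray and expression compared with the control.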
# A549 [2] = assay: Downregulation of SLC4A4 gene expression in human A549 cells at 26 nM after 12 hrs by microarray analysis relative to control; format: functional
# Method in brief: (§2)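 A549 cells (RPMI-1640, 10% heat-inactivated FBS, penicillin/streptomycin, 37 °C, 5% CO2) seeded at 4 × 10^5 per 60 mm dish. Exposed 12 h to conjugate at 21, 26, 34 or 100 nM in medium with 0.1% DMSO, against 0.1% DMSO control. Whole-genome (~25 000 genes) expression profiled by microarray.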
# A549 [3] = assay: Downregulation of ACTG gene expression in human A549 cells at 26 nM after 12 hrs by microarray analysis relative to control; format: functional; method in brief: as §1
# A549 [4] = assay: Downregulation of NP_940865.1 gene expression in human A549 cells at 26 nM after 12 hrs by microarray analysis relative to control; format: functional; method in brief: as §2
# A549 [5] = assay: Downregulation of Q5WOV6 gene expression in human A549 cells at 26 nM after 12 hrs by microarray analysis relative to control; format: functional; method in brief: as §2
# A549 [6] = assay: Downregulation of HS2ST1 gene expression in human A549 cells at 26 nM after 12 hrs by microarray analysis relative to control; format: functional; method in brief: as §1
# A549 [7] = assay: Downregulation of MYCBP2 gene expression in human A549 cells at 26 nM after 12 hrs by microarray analysis relative to control; format: functional; method in brief: as §1
# A549 [8] = assay: Downregulation of XP_375606.2 gene expression in human A549 cells at 26 nM after 12 hrs by microarray analysis relative to control; format: functional; method in brief: as §2
# A549 [9] = assay: Downregulation of EPM2A gene expression in human A549 cells at 26 nM after 12 hrs by microarray analysis relative to control; format: functional; method in brief: as §1
# A549 [10] = assay: Downregulation of SEMA3E gene expression in human A549 cells at 26 nM after 12 hrs by microarray analysis relative to control; format: functional; method in brief: as §2
# A549 [11] = assay: Downregulation of Q9Y6Z5 gene expression in human A549 cells at 26 nM after 12 hrs by microarray analysis relative to control; format: functional; method in brief: as §2
# A549 [12] = assay: Downregulation of CTTNBP2 gene expression in human A549 cells at 26 nM after 12 hrs by microarray analysis relative to control; format: functional; method in brief: as §1
# A549 [13] = assay: Downregulation of HIST1H2AC gene expression in human A549 cells at 26 nM after 12 hrs by microarray analysis relative to control; format: functional; method in brief: as §1
# A549 [14] = assay: Upregulation of SPESP1 gene expression in human A549 cells at 26 nM after 12 hrs by microarray analysis relative to control; format: functional
# Method in brief: (§3)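 4 ×10^5 A549 cells seeded per 60 mm dish and treated 12 h with conjugate (21, 26, 34 or 100 nM) in medium; control medium contained 0.1% DMSO, with conjugates added as 0.1% DMSO solutions. Whole human genome (~25 000 genes) expression profiled by microarray against the DMSO control. A549 culture: RPMI-1640 with 10% heat-inactivated FBS, penicillin/streptomycin, 37 °C, 5% CO2.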
# A549 [15] = assay: Upregulation of BBC3 gene expression in human A549 cells at 26 nM after 12 hrs by microarray analysis relative to control; format: functional; method in brief: as §2
# A549 [16] = assay: Upregulation of MDM2 gene expression in human A549 cells at 26 nM after 12 hrs by microarray analysis relative to control; format: functional; method in brief: as §3
# A549 [17] = assay: Upregulation of RRAD gene expression in human A549 cells at 26 nM after 12 hrs by microarray analysis relative to control; format: functional; method in brief: as §3
# A549 [18] = assay: Upregulation of PPM1D gene expression in human A549 cells at 26 nM after 12 hrs by microarray analysis relative to control; format: functional; method in brief: as §3
# A549 [19] = assay: Upregulation of GDF15 gene expression in human A549 cells at 26 nM after 12 hrs by microarray analysis relative to control; format: functional; method in brief: as §3
# Mus musculus [20] = assay: Toxicity in BALB/c nu/nu mouse at 0.50 mg/kg, ip for 14 days; format: organism-based; set-up: dose 0.5 mg/kg, route intraperitoneal; conditions: in vivo, 0.5 mg/kg, 336 h
# Method in brief: (§4)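 Pre-test in male BALB/c-nu/nu mice without xenografts. Naked conjugate was dissolved in 100% DMSO and given ip at 0.50 mg/kg (12.5 μg/mouse). Liposomal conjugate (0.33 mg/mL in 17 mM lipid, hydrated with water and sonicated) was given iv at 1.6 mg/kg (41 μg/mouse), 125 μL single dose.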
# Mus musculus [21] = assay: Toxicity in BALB/c nu/nu mouse at 1.6 mg/kg, iv administered as liposomal conjugate for 14 days; format: organism-based; set-up: dose 1.6 mg/kg, route intravenous; conditions: in vivo, 336 h; method in brief: as §4
# A549 [22] = assay: Downregulation of Q8N570 gene expression in human A549 cells at 34 nM after 12 hrs by microarray analysis relative to control; format: functional; method in brief: as §2
# A549 [23] = assay: Downregulation of Q9P223 gene expression in human A549 cells at 34 nM after 12 hrs by microarray analysis relative to control; format: functional; method in brief: as §2
# A549 [24] = assay: Downregulation of RABGAP1L gene expression in human A549 cells at 34 nM after 12 hrs by microarray analysis relative to control; format: functional; method in brief: as §2
# A549 [25] = assay: Downregulation of Q8NBA2 gene expression in human A549 cells at 34 nM after 12 hrs by microarray analysis relative to control; format: functional; method in brief: as §2
# A549 [26] = assay: Downregulation of LAMA2 gene expression in human A549 cells at 34 nM after 12 hrs by microarray analysis relative to control; format: functional; method in brief: as §1
# A549 [27] = assay: Downregulation of ACTG gene expression in human A549 cells at 34 nM after 12 hrs by microarray analysis relative to control; format: functional; method in brief: as §1
# A549 [28] = assay: Downregulation of SIPA1L1 gene expression in human A549 cells at 34 nM after 12 hrs by microarray analysis relative to control; format: functional; method in brief: as §2
# A549 [29] = assay: Downregulation of OR1C1 gene expression in human A549 cells at 34 nM after 12 hrs by microarray analysis relative to control; format: functional; method in brief: as §2
# A549 [30] = assay: Upregulation of BTG2 gene expression in human A549 cells at 34 nM after 12 hrs by microarray analysis relative to control; format: functional; method in brief: as §3
# A549 [31] = assay: Upregulation of MDM2 gene expression in human A549 cells at 34 nM after 12 hrs by microarray analysis relative to control; format: functional; method in brief: as §3
# A549 [32] = assay: Upregulation of BBC3 gene expression in human A549 cells at 34 nM after 12 hrs by microarray analysis relative to control; format: functional; method in brief: as §2
# A549 [33] = assay: Upregulation of HES2 gene expression in human A549 cells at 34 nM after 12 hrs by microarray analysis relative to control; format: functional; method in brief: as §3
# A549 [34] = assay: Upregulation of NP_997213.1 gene expression in human A549 cells at 34 nM after 12 hrs by microarray analysis relative to control; format: functional; method in brief: as §3
# A549 [35] = assay: Upregulation of U124 gene expression in human A549 cells at 34 nM after 12 hrs by microarray analysis relative to control; format: functional; method in brief: as §3
smiles,measurement,setting,value
CC(=O)Nc1cn(C)c(C(=O)Nc2cc(C(=O)Nc3cc(C(=O)NCCC(=O)Nc4cc(C(=O)NCCCC(=O)Nc5cc(C(=O)NCCC(=O)Nc6cn(C)c(C(=O)Nc7ccc8[nH]c(C(=O)N9CC(CCl)c%10c9cc(O)c9ccccc%109)cc8c7)n6)n(C)c5)n(C)c4)n(C)c3)n(C)c2)n1 (racemic),fold change (FC),A549 [1],0.115
same,fold change (FC),A549 [2],0.273
same,fold change (FC),A549 [3],0.311
same,fold change (FC),A549 [4],0.322
same,fold change (FC),A549 [5],0.324
same,fold change (FC),A549 [6],0.329
same,fold change (FC),A549 [7],0.338
same,fold change (FC),A549 [8],0.35
same,fold change (FC),A549 [9],0.353
same,fold change (FC),A549 [10],0.353
same,fold change (FC),A549 [11],0.356
same,fold change (FC),A549 [12],0.36
same,fold change (FC),A549 [13],0.362
same,fold change (FC),A549 [14],11
same,fold change (FC),A549 [15],9.4
same,fold change (FC),A549 [16],8.1
same,fold change (FC),A549 [17],6
same,fold change (FC),A549 [18],5.7
same,fold change (FC),A549 [19],5.5
same,Activity,Mus musculus [20],Non-toxic
same,Activity,Mus musculus [21],Non-toxic
CC(=O)Nc1cn(C)c(C(=O)Nc2cn(C)c(C(=O)Nc3cc(C(=O)NCCC(=O)Nc4cc(C(=O)NCCCC(=O)Nc5cn(C)c(C(=O)NCCC(=O)Nc6cn(C)c(C(=O)Nc7ccc8[nH]c(C(=O)N9CC(CCl)c%10c9cc(O)c9ccccc%109)cc8c7)n6)n5)n(C)c4)n(C)c3)n2)n1 (racemic),fold change (FC),A549 [22],0.186
same,fold change (FC),A549 [23],0.258
same,fold change (FC),A549 [24],0.276
same,fold change (FC),A549 [25],0.276
same,fold change (FC),A549 [26],0.3
same,fold change (FC),A549 [27],0.307
same,fold change (FC),A549 [28],0.309
same,fold change (FC),A549 [29],0.324
same,fold change (FC),A549 [30],9.7
same,fold change (FC),A549 [31],8.9
same,fold change (FC),A549 [32],8.5
same,fold change (FC),A549 [33],8.2
same,fold change (FC),A549 [34],6
same,fold change (FC),A549 [35],5.6
